Reference: ChEMBL document CHEMBL4261634, “Design and optimization of 2,3-dihydrobenzo[b][1,4]dioxine propanoic acids as novel GPR40 agonists with improved pharmacokinetic and safety profiles” (Bioorg Med Chem, 2018)

How the values were obtained:
[1] = Tmax in Sprague-Dawley rat at 3 mg/kg, po by LC-ESI-MS analysis; assay type: ADME, organism-based; conditions: in vivo
Outline: (§1)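 SD rats dosed orally (3 or 10 mg/kg) or by intravenous injection (1 mg/kg). Plasma PK parameters derived per route: Cmax, AUC0-t, Tmax, t1/2 and F after oral dosing; CL, AUC0-t, MRT, t1/2 and Vdss after iv dosing. Mean ± SD from three independent experiments (n = 3).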

[2] = molecular target: T1, Solute carrier organic anion transporter family member 1B3 (Homo sapiens, UniProt Q9NPD5); experiment: Inhibition of human OATP1B3; assay type: ADME
T1 sequence (Q9NPD5 whole entry): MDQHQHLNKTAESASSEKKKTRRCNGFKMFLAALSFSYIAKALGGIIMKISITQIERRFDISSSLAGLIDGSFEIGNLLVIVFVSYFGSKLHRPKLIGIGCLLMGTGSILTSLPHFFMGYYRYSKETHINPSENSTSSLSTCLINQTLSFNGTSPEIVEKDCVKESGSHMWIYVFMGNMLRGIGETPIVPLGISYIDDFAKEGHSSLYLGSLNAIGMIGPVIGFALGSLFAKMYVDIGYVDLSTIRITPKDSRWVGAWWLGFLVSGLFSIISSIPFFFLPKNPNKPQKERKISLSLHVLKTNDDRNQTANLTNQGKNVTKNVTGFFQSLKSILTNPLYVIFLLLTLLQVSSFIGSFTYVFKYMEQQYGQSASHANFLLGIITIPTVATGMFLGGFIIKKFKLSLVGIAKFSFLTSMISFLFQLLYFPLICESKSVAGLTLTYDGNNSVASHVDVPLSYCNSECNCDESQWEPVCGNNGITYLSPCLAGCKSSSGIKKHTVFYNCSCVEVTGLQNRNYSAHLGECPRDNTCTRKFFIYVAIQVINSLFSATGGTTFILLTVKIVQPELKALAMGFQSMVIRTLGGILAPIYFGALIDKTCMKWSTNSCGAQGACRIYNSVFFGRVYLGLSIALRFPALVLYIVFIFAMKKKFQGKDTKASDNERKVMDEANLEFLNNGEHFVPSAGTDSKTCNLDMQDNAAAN

[3] = Elimination half life in Sprague-Dawley rat at 10 mg/kg, po by LC-ESI-MS analysis; assay type: ADME, organism-based; conditions: in vivo, read-out: beta t1/2 (converted); outline: as §1
[4] = molecular target: Free fatty acid receptor 1 (Homo sapiens, UniProt O14842); experiment: Agonist activity at human GPR40 expressed in human HEK293 cells assessed as increase in intracellular calcium flux after 10 mins by fluorescence assay relative to linoleic acid; assay type: functional, cell-based
Outline: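 Human GPR40 activity read by calcium mobilization to give EC50. Emax expressed relative to linoleic acid as 100%. Mean ± SD, n = 3.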

[5] = molecular target: Cytochrome P450 2C19 (Homo sapiens, UniProt P33261); experiment: Inhibition of CYP2C19 (unknown origin); assay type: ADME
Chain of Cytochrome P450 2C19 (P33261 whole entry): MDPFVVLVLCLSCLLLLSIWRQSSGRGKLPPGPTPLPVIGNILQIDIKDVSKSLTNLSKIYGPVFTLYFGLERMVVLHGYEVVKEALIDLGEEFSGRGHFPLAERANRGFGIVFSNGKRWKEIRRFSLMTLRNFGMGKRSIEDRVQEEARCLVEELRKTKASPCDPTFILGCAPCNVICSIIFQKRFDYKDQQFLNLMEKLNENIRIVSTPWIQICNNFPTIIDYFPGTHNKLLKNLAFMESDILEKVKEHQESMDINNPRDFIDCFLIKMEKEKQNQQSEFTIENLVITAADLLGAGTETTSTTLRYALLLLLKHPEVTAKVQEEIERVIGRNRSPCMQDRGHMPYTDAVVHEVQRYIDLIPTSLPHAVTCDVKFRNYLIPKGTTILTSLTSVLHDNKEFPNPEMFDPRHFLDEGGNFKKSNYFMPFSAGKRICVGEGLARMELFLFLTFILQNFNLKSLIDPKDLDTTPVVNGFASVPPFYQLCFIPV

Chain of Free fatty acid receptor 1 (O14842 whole entry): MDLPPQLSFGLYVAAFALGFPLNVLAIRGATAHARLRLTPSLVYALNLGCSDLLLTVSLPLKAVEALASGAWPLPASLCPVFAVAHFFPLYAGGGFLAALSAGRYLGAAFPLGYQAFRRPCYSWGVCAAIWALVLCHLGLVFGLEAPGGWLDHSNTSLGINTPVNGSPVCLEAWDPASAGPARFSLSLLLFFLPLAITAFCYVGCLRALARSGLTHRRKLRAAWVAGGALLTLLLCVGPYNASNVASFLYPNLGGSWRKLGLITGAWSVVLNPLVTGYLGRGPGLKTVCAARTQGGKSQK

CC#C[C@@H](CC(=O)O)c1ccc(OC[C@H]2COc3ccc(Cl)cc3O2)cc1
Tmax [1]: 3 h
IC50 [2]: 39.5 µM
half-life [3]: 25.7 h
Emax [4]: 86%
IC50 [5]: > 100 µM
